Legend:
human = experiment: amount in urine after dosing (umol); settings: dosed: tert-amyl methyl ether, 38.4 ppm, inhalation, duration: 4 hr
Outline: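 Sampling and analytical methods are those of each source and frequently went unreported. The concentration-versus-time and amount-versus-time points were compiled from published in vivo toxicokinetic studies and two structured collections. Most were digitised from plot screenshots with WebPlotDigitizer, with others copied from tables, in the reported units.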

rat [1] = experiment: amount in urine after dosing (umol); settings: dosed: tert-amyl methyl ether, 38.4 ppm, inhalation, duration: 4 hr, F344 (Harlan Winkelmann)
rat [2] = settings: dosed: benzo[a]pyrene, 50 umol/kg, dermal, duration: continuous, male, Wistar
rat [3] = settings: dosed: benzo[a]pyrene, 10 umol/kg, dermal, duration: continuous, male, Wistar
rat [4] = settings: dosed: benzo[a]pyrene, 20 umol/kg, oral, male, Wistar
rat [5] = settings: dosed: benzo[a]pyrene, 10 umol/kg, oral, male, Wistar
rat [6] = settings: dosed: benzo[a]pyrene, 50 umol/kg, oral, male, Wistar
rat [7] = settings: dosed: benzo[a]pyrene, 20 umol/kg, dermal, duration: continuous, male, Wistar
rat [8] = experiment: concentration in urine after dosing; settings: male, Sprague Dawley
rat [9] = experiment: concentration in liver after dosing; settings: male, Sprague Dawley
rat [10] = experiment: concentration in kidney after dosing; settings: male, Sprague Dawley
rat [11] = experiment: concentration in lung after dosing; settings: male, Sprague Dawley
rat [12] = experiment: concentration in skin after dosing; settings: dosed: benzo(a)pyrene, 40 umol/kg, iv, male, Sprague Dawley
rat [13] = experiment: concentration in blood after dosing; settings: male
rat [14] = experiment: concentration in adipose after dosing; settings: dosed: benzo(a)pyrene, 40 umol/kg, iv, male, Sprague Dawley
rat [15] = experiment: concentration in feces after dosing; settings: male, Sprague Dawley
rat [16] = settings: dosed: benzo[a]pyrene, 1 mg/kg, iv, male, Sprague Dawley
rat [17] = settings: dosed: benzo[a]pyrene, 1 mg/kg, iv, male, Sprague Dawley; remark: listed apart in the source
rat [18] = experiment: concentration in serum after dosing; settings: dosed: benzo[a]pyrene, 20 mg/kg, oral, male, Wistar
rat [19] = experiment: concentration in testes after dosing; settings: dosed: [3H]benzo(a)pyrene, 1 ug/kg, inhalation, male, Sprague Dawley, radiolabel
rat [20] = experiment: concentration in body after dosing; settings: dosed: [3H]benzo(a)pyrene, 1 ug/kg, inhalation, male, Sprague Dawley, radiolabel
rat [21] = experiment: concentration in intestines after dosing; settings: dosed: [3H]benzo(a)pyrene, 1 ug/kg, inhalation, male, Sprague Dawley, radiolabel
rat [22] = experiment: concentration in stomach after dosing; settings: dosed: [3H]benzo(a)pyrene, 1 ug/kg, inhalation, male, Sprague Dawley, radiolabel
rat [23] = experiment: concentration in heart/thymus after dosing; settings: dosed: [3H]benzo(a)pyrene, 1 ug/kg, inhalation, male, Sprague Dawley, radiolabel
rat [24] = experiment: concentration in spleen after dosing; settings: dosed: [3H]benzo(a)pyrene, 1 ug/kg, inhalation, male, Sprague Dawley, radiolabel
rat [25] = experiment: concentration in blood after dosing; settings: dosed: perchloroethylene, 12500 ppm, dermal, duration: 4 hr, male, F344
rat [26] = experiment: concentration in blood after dosing; settings: dosed: perchloroethylene, 12500 ppm, dermal, duration: 4 hr, male, F344; remark: listed apart in the source
rat [27] = experiment: concentration in blood after dosing; settings: dosed: perchloroethylene, 12500 ppm, dermal, duration: 4 hr, male, F344; remark: listed apart in the source

CCC(C)(O)C(=O)O (configuration not stated) [2-hydroxy-2-methyl butyrate]
Settings | amount in urine
human, 0.1093 h | 54.7
human, 6.284 h | 93.4
human, 12.15 h | 100
human, 18.2 h | 59.9
human, 24.12 h | 39.1
human, 30.12 h | 33.6
human, 36.29 h | 57.8
human, 42.13 h | 29.8
human, 48.22 h | 51.6
rat [1], 5.978 h | 0.204
rat [1], 12 h | 0.29
rat [1], 18.07 h | 0.213
rat [1], 24.08 h | 0.0776
rat [1], 29.94 h | 0.0345
rat [1], 36.02 h | 0.092
rat [1], 42.04 h | 0.103
rat [1], 48.11 h | 0.0517

Oc1ccc2ccc3c4ccccc4cc4ccc1c2c43 [3-OH-benzo[a]pyrene]
Settings | amount in urine after dosing [µg]
rat [2], 23.15 h | 4.97
rat [2], 47.4 h | 8.97
rat [2], 71.67 h | 13.3
rat [2], 95.8 h | 17.3
rat [2], 120.35 h | 20
rat [2], 144.4 h | 20.8
rat [3], 23.76 h | 0.169
rat [3], 48.25 h | 1.6
rat [3], 72.44 h | 5.62
rat [3], 96.26 h | 8.27
rat [3], 120.41 h | 10.3
rat [3], 145.21 h | 10.7
rat [4], 24.03 h | 3.66
rat [4], 47.78 h | 5.43
rat [4], 72.42 h | 7.03
rat [4], 96.58 h | 7.51
rat [4], 121.02 h | 8.21
rat [4], 144.77 h | 8.23
rat [5], 23.94 h | 0.884
rat [5], 48.41 h | 1.94
rat [5], 72.16 h | 3.75
rat [5], 96.63 h | 4.84
rat [5], 120.41 h | 5.22
rat [5], 144.81 h | 5.41
rat [6], 23.43 h | 7.37
rat [6], 47.73 h | 18.4
rat [6], 71.9 h | 31.3
rat [6], 95.37 h | 33.1
rat [6], 120.29 h | 33.4
rat [6], 144.04 h | 33.6
rat [7], 23.4 h | 0.591
rat [7], 48.57 h | 2.38
rat [7], 72.51 h | 6.61
rat [7], 96.49 h | 9.6
rat [7], 120.43 h | 10.6
rat [7], 145.24 h | 11

Oc1ccc2ccc3c4ccccc4cc4ccc1c2c43 [3-hydroxybenzo(a)pyrene]
dosed: benzo(a)pyrene, iv
Settings | concentration in feces, rat [15] [µmol/kg] | concentration in kidney, rat [10] [µmol/kg] | concentration in liver, rat [9] [µmol/kg] | concentration in lung, rat [11] [µmol/kg] | concentration in urine, rat [8]
2 h, 40 umol/kg | 0.0001 | 0.195 | 0.49 | 0.023 | 0.0001 µmol/kg
4 h, 40 umol/kg | 0.0004 | 0.429 | 0.588 | 0.0236 | 0.0022 µmol/kg
4.5 h, 0.01 mg/kg | – | – | – | – | 0.494 µg/kg
4.5 h, 0.05 mg/kg | – | – | – | – | 1.59 µg/kg
8 h, 40 umol/kg | 0.0035 | 0.65 | 0.141 | 0.0176 | 0.0119 µmol/kg
16 h, 40 umol/kg | 0.471 | 0.583 | 0.0819 | 0.0153 | 0.0604 µmol/kg
24 h, 0.01 mg/kg | – | – | – | – | 0.582 µg/kg
24 h, 0.05 mg/kg | – | – | – | – | 2.5 µg/kg
24 h, 40 umol/kg | 4.71 | 0.347 | 0.0528 | 0.0102 | 0.068 µmol/kg
33 h, 40 umol/kg | 7.72 | 0.293 | 0.0505 | 0.0085 | 0.19 µmol/kg
48 h, 0.01 mg/kg | – | – | – | – | 0.068 µg/kg
48 h, 0.05 mg/kg | – | – | – | – | 0.305 µg/kg
48 h, 40 umol/kg | 8.75 | 0.0936 | 0.0149 | 0.0047 | 0.149 µmol/kg
72 h, 0.01 mg/kg | – | – | – | – | 0.023 µg/kg
72 h, 0.05 mg/kg | – | – | – | – | 0.115 µg/kg
72 h, 40 umol/kg | 12.9 | 0.0512 | 0.0096 | 0.0045 | 0.209 µmol/kg

Settings | concentration in adipose, rat [14] [µmol/kg] | concentration in skin, rat [12] [µmol/kg]
2 h | 0.0241 | 0.385
4 h | 0.0381 | 0.232
8 h | 0.0582 | 0.135
16 h | 0.0348 | 0.103
24 h | 0.033 | 0.041
33 h | 0.0322 | 0.0215
48 h | 0.0192 | 0.0148
72 h | 0.0114 | 0.0073

rat [13], dosed: benzo(a)pyrene, 40 umol/kg, iv, Sprague Dawley
Settings | concentration in blood [µmol/kg]
2 h | 0.105
4 h | 0.0863
8 h | 0.0912
16 h | 0.0388
24 h | 0.0235
33 h | 0.0142
48 h | 0.0084
72 h | 0.0047

Oc1ccc2ccc3c4ccccc4cc4ccc1c2c43 [3-hydroxybenzo[a]pyrene]
Settings | amount in feces after dosing [ng] | amount in urine after dosing [ng] | concentration in serum [ng/mL]
rat [16], 10.02 h | – | 46.8 | –
rat [16], 23.97 h | – | 166 | –
rat [16], 47.95 h | – | 220 | –
rat [16], 71.92 h | – | 269 | –
rat [16], 95.9 h | – | 310 | –
rat [16], 119.75 h | – | 346 | –
rat [17], 10.07 h | 4790 | – | –
rat [17], 24.05 h | 16900 | – | –
rat [17], 48.1 h | 22700 | – | –
rat [17], 72.03 h | 23700 | – | –
rat [17], 96.08 h | 24500 | – | –
rat [17], 120 h | 24900 | – | –
rat [18], 1.009 h | – | – | 1.32
rat [18], 2.018 h | – | – | 1.26
rat [18], 3.995 h | – | – | 5.22
rat [18], 6.005 h | – | – | 4.15
rat [18], 7.982 h | – | – | 2.24
rat [18], 9.992 h | – | – | 1.6

[3H][3H] [[3H] radioactivity]
Settings | concentration in body, rat [20] [µg/kg] | concentration in heart/thymus, rat [23] [µg/kg] | concentration in intestines, rat [21] [µg/kg] | concentration in spleen, rat [24] [µg/kg] | concentration in stomach, rat [22] [µg/kg] | concentration in testes, rat [19] [µg/kg]
0.25 h | 0.23 | 0.008 | 0.049 | 0.004 | 0.007 | 0.007
0.5 h | 0.263 | 0.005 | 0.052 | 0.002 | 0.012 | 0.006
1 h | 0.271 | 0.005 | 0.099 | 0.003 | 0.046 | 0.011
1.5 h | 0.25 | 0.005 | 0.126 | 0.002 | 0.037 | 0.013
2 h | 0.223 | 0.006 | 0.11 | 0.002 | 0.069 | 0.011
3 h | 0.214 | 0.005 | 0.123 | 0.002 | 0.05 | 0.008
4 h | 0.21 | 0.004 | 0.133 | 0.001 | 0.04 | 0.009
5 min | 0.144 | 0.009 | 0.019 | 0.005 | 0.003 | 0.004
6 h | 0.215 | 0.004 | 0.149 | 0.002 | 0.058 | 0.008
10 min | 0.264 | 0.016 | 0.033 | 0.003 | 0.007 | 0.005

dosed: [3H]benzo(a)pyrene, 1 ug/kg, inhalation, radiolabel
Settings | concentration in feces, rat [15] [µg/kg] | concentration in kidney, rat [10] [µg/kg] | concentration in liver, rat [9] [µg/kg] | concentration in lung, rat [11] [µg/kg] | concentration in urine, rat [8] [µg/kg]
0.25 h | 0.029 | 0.019 | 0.196 | 0.322 | 0.002
0.5 h | 0.033 | 0.014 | 0.186 | 0.204 | 0.001
1 h | 0.143 | 0.022 | 0.158 | 0.154 | 0.003
1.5 h | 0.171 | 0.024 | 0.171 | 0.113 | 0.008
2 h | 0.168 | 0.02 | 0.132 | 0.11 | 0.011
3 h | 0.256 | 0.018 | 0.083 | 0.068 | 0.012
4 h | 0.301 | 0.017 | 0.067 | 0.035 | 0.016
5 min | 0.005 | 0.011 | 0.125 | 0.595 | –
6 h | 0.447 | 0.02 | 0.046 | 0.052 | 0.022
10 min | 0.008 | 0.019 | 0.208 | 0.419 | 0.0001

rat [13], dosed: [3H]benzo(a)pyrene, 1 ug/kg, inhalation, Sprague Dawley, radiolabel
Settings | concentration in blood [µg/kg]
0.25 h | 0.038
0.5 h | 0.016
1 h | 0.016
1.5 h | 0.021
2 h | 0.019
3 h | 0.011
4 h | 0.008
5 min | 0.039
6 h | 0.017
10 min | 0.03

ClC(Cl)=C(Cl)Cl [perchloroethylene]
concentration in blood [ng/mL]
Settings | 0.5 h | 1 h | 2 h | 3 h | 4 h
rat [25] | 17000 | 45000 | 39600 | 31600 | 42600
rat [26] | 6940 | 32300 | 29900 | 17500 | 32300
rat [27] | 3610 | 15200 | 19600 | 13900 | 29200

rat [13], dosed: perchloroethylene, 12500 ppm, dermal, duration: 4 hr, F344
Settings | concentration in blood [ng/mL]
0.5 h | 20600
1 h | 21100
2 h | 21500
3 h | 25200
4 h | 29200
